≈ marks a conversion by molar mass, not a printed value.
Legend:
Format in all cases: functional
Aspergillus fumigatus = experiment: Antimicrobial activity against Aspergillus fumigatus by micro-broth dilution method
How it was run: (§1)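 Clinical isolates. Tested by broth microdilution in 96-well plates following NCCLS M27-A2. MIC80, the minimum concentration inhibiting growth by 80%, was recorded. Marketed reference antifungals were included as positive controls.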

Nannizzia gypsea = experiment: Antimicrobial activity against Microsporum gypseum by micro-broth dilution method; how it was run: as §1
Trichophyton rubrum = experiment: Antimicrobial activity against Trichophyton rubrum by micro-broth dilution method; how it was run: as §1
Candida parapsilosis = experiment: Antimicrobial activity against Candida parapsilosis by micro-broth dilution method; conditions: Lodderomyces parapsilosis; how it was run: as §1
Candida albicans = experiment: Antimicrobial activity against Candida albicans by micro-broth dilution method
How it was run: (§2)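 ATCC standard strains. Broth microdilution in 96-well plates following NCCLS M27-A2 (reference broth dilution method for yeasts). Endpoint is MIC80, the lowest concentration giving 80% growth inhibition. Marketed reference antifungals ran alongside as positive controls.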

Pichia kudriavzevii = experiment: Antimicrobial activity against Candida krusei by micro-broth dilution method; how it was run: as §1
Cryptococcus neoformans = experiment: Antimicrobial activity against Cryptococcus neoformans by micro-broth dilution method; how it was run: as §2
Candida tropicalis = experiment: Antimicrobial activity against Candida tropicalis by micro-broth dilution method; how it was run: as §1

Compound	MIC80 (Aspergillus fumigatus) [µg/mL]	MIC80 (Nannizzia gypsea) [µg/mL]	MIC80 (Trichophyton rubrum) [µg/mL]	MIC80 (Candida parapsilosis) [µg/mL]	MIC80 (Candida albicans) [µg/mL]	MIC80 (Pichia kudriavzevii) [µg/mL]	MIC80 (Cryptococcus neoformans) [µg/mL]	MIC80 (Candida tropicalis) [µg/mL]
CCCN(Cc1ccc(F)cc1)CC(O)(Cn1cncn1)c1ccc(F)cc1F (centres undefined)	> 64	0.0039 (≈ 0.00964 µM)	1 (≈ 2.47 µM)	0.0625 (≈ 0.155 µM)	0.0625 (≈ 0.155 µM)	0.0625 (≈ 0.155 µM)	0.0625 (≈ 0.155 µM)	0.25 (≈ 0.618 µM)
CCCN(Cc1ccc(Cl)cc1Cl)CC(O)(Cn1cncn1)c1ccc(F)cc1F (centres undefined)	> 64	0.0156 (≈ 0.0343 µM)	1 (≈ 2.2 µM)	1 (≈ 2.2 µM)	0.25 (≈ 0.549 µM)	1 (≈ 2.2 µM)	1 (≈ 2.2 µM)	4 (≈ 8.78 µM)
Cc1ccccc1CN(CC(O)(Cn1cncn1)c1ccc(F)cc1F)C(C)C (centres undefined)	> 64	0.0625 (≈ 0.156 µM)	0.25 (≈ 0.624 µM)	0.0625 (≈ 0.156 µM)	0.0156 (≈ 0.039 µM)	0.25 (≈ 0.624 µM)	0.25 (≈ 0.624 µM)	0.25 (≈ 0.624 µM)
CCCN(Cc1ccc(CC)cc1)CC(O)(Cn1cncn1)c1ccc(F)cc1F (centres undefined)	> 64	0.25 (≈ 0.603 µM)	1 (≈ 2.41 µM)	0.25 (≈ 0.603 µM)	0.0156 (≈ 0.0376 µM)	1 (≈ 2.41 µM)	1 (≈ 2.41 µM)	0.25 (≈ 0.603 µM)
CC(C)N(Cc1ccc(Cl)cc1)CC(O)(Cn1cncn1)c1ccc(F)cc1F (centres undefined)	1 (≈ 2.38 µM)	0.0625 (≈ 0.148 µM)	0.25 (≈ 0.594 µM)	0.0625 (≈ 0.148 µM)	0.0625 (≈ 0.148 µM)	0.0625 (≈ 0.148 µM)	0.25 (≈ 0.594 µM)	0.25 (≈ 0.594 µM)
CCCN(Cc1ccc(Cl)cc1)CC(O)(Cn1cncn1)c1ccc(F)cc1F (centres undefined)	64 (≈ 152 µM)	0.0625 (≈ 0.148 µM)	1 (≈ 2.38 µM)	0.25 (≈ 0.594 µM)	0.0625 (≈ 0.148 µM)	0.0625 (≈ 0.148 µM)	0.0625 (≈ 0.148 µM)	0.25 (≈ 0.594 µM)
CCCCN(Cc1ccc(Cl)cc1)CC(O)(Cn1cncn1)c1ccc(F)cc1F (centres undefined)	> 64	1 (≈ 2.3 µM)	1 (≈ 2.3 µM)	1 (≈ 2.3 µM)	1 (≈ 2.3 µM)	1 (≈ 2.3 µM)	1 (≈ 2.3 µM)	1 (≈ 2.3 µM)
CC(C)N(Cc1ccccc1Br)CC(O)(Cn1cncn1)c1ccc(F)cc1F (centres undefined)	> 64	0.0156 (≈ 0.0335 µM)	0.0625 (≈ 0.134 µM)	0.0625 (≈ 0.134 µM)	0.25 (≈ 0.537 µM)	0.25 (≈ 0.537 µM)	0.25 (≈ 0.537 µM)	0.0625 (≈ 0.134 µM)
C[C@@H]1[C@H](O)[C@@H](C)/C=C/C=C/C=C/C=C/C=C/C=C/C=C/[C@H](O[C@@H]2O[C@H](C)[C@@H](O)[C@H](N)[C@@H]2O)C[C@@H]2O[C@](O)(C[C@@H](O)C[C@@H](O)[C@H](O)CC[C@@H](O)C[C@@H](O)CC(=O)O[C@H]1C)C[C@H](O)[C@H]2C(=O)O [AMPHOTERICIN B]	64 (≈ 69.3 µM)	2 (≈ 2.16 µM)	2 (≈ 2.16 µM)	2 (≈ 2.16 µM)	2 (≈ 2.16 µM)	2 (≈ 2.16 µM)	2 (≈ 2.16 µM)	2 (≈ 2.16 µM)
CCCCN(Cc1ccc([N+](=O)[O-])cc1)CC(O)(Cn1cncn1)c1ccc(F)cc1F (centres undefined)	> 64	0.0625 (≈ 0.14 µM)	0.25 (≈ 0.561 µM)	0.25 (≈ 0.561 µM)	0.0156 (≈ 0.035 µM)	1 (≈ 2.24 µM)	0.0625 (≈ 0.14 µM)	0.0625 (≈ 0.14 µM)
CCCCN(Cc1ccc(Br)cc1)CC(O)(Cn1cncn1)c1ccc(F)cc1F (centres undefined)	> 64	1 (≈ 2.09 µM)	0.25 (≈ 0.522 µM)	0.25 (≈ 0.522 µM)	4 (≈ 8.34 µM)	1 (≈ 2.09 µM)	0.25 (≈ 0.522 µM)	1 (≈ 2.09 µM)
CCCN(Cc1ccccc1Cl)CC(O)(Cn1cncn1)c1ccc(F)cc1F (centres undefined)	> 64	0.0156 (≈ 0.0371 µM)	4 (≈ 9.5 µM)	0.25 (≈ 0.594 µM)	0.25 (≈ 0.594 µM)	0.25 (≈ 0.594 µM)	0.0625 (≈ 0.148 µM)	0.25 (≈ 0.594 µM)
CCCN(Cc1ccc(C)cc1)CC(O)(Cn1cncn1)c1ccc(F)cc1F (centres undefined)	> 64	0.0156 (≈ 0.039 µM)	0.25 (≈ 0.624 µM)	0.0625 (≈ 0.156 µM)	0.0625 (≈ 0.156 µM)	0.0625 (≈ 0.156 µM)	0.25 (≈ 0.624 µM)	0.0625 (≈ 0.156 µM)
